APJ ag: agonists of human apelin receptor APJ, primary screen, CHO-K1 cells, PathHunter beta-arrestin, luminescence | 330,000 tested, 0.11% active | AID 2520, 2010 | 0% DMSO wells, 100% apelin | activation, % at 20 µM;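 active = activation more than six SD over the plate average, tested at 20 µM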;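 also: 0% = DMSO alone and 100% = apelin-13 at 10 nM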
Target sequence (P35414 whole entry, looked up): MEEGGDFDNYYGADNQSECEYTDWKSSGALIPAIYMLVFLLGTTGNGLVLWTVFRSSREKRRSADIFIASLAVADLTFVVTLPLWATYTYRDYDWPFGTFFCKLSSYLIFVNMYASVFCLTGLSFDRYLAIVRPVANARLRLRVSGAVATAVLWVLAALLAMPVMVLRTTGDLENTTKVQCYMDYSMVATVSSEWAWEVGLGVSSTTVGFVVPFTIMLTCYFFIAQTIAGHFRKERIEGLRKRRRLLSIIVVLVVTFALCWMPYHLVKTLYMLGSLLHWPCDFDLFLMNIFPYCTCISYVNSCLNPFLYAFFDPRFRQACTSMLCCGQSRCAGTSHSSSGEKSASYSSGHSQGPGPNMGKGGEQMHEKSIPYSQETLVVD
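Test system: CHO-K1 APJ beta-arrestin complementation cell line | Compound: Single test compound dose, 20 µM final, 1% DMSO | Incubation: Compound 90 min 25 °C, reagent 1 h | Measured by: beta-gal luminescence | Read-out basis: APJ–arrestin association signal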
CCR6 antag: CCR6 receptor antagonists, primary screen, cell-based, CHO-K1, luminescence, beta-arrestin, uHTS; C-C chemokine receptor type 6 (Homo sapiens), P51684; CHO-K1 CCR6 PathHunter beta-arrestin, CCL20-stimulated; 340,000 tested, 0.49% active; AID 493098, 2011; inhibition, % at 20 µM;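 active = compounds whose inhibition of the agonist-driven luminescence signal at 20 µM reaches about 50%, limit read from the data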;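 also: cells stimulated with CCL20 at 14 nM final; plate controls were DMSO with CCL20 for no effect and DMSO without agonist for full effect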
CXCR6 block: CXCR6 receptor inhibitors, primary screen, cell-based, beta-arrestin, luminescence, CHO-K1 PathHunter, 1536-well; C-X-C chemokine receptor type 6 (Homo sapiens), O00574; inhibition, % at 20 µM; 360,000 tested, 0.36% active; AID 602244, 2012; in the data active = inhibition above about 34%, passing the limit was not always enough;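 also: antagonist mode with CXCL16 agonist at 10 nM final; 0% = 10 nM CXCL16 with DMSO and 100% = unstimulated wells without agonist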
APJ antag: antagonists of human apelin receptor APJ, primary screen, CHO-K1 cells, beta-arrestin complementation, luminescence; P35414; inhibition, % at 20 µM; 330,000 tested, 0.32% active; AID 2521, 2010;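 active = inhibition above about 40% at 20 µM, limit read from the data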;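 also: cells challenged with 10 nM apelin-13 agonist together with compound; plate controls were apelin-13 plus DMSO wells for no effect and DMSO wells lacking apelin-13 for full effect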
EBI2 block: EBI2 receptor antagonists, beta-arrestin recruitment, primary screen, cell-based, luminescence, 7a,25-OHC stimulation, uHTS; AID 651636, 2012; inhibition, % at 5 µM; G-protein coupled receptor 183 (Homo sapiens), P32249; 7a,25-OHC stimulated; 360,000 tested, 0.81% active; in the data active = inhibition above about 38%;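 also: enzyme fragment complementation signal reports receptor beta-arrestin coupling in cells; 0% = agonist plus DMSO wells and 100% = wells without agonist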
APJ antag confirm: APJ antagonists blocking beta-arrestin recruitment, confirmation, cell-based, luminescence, single concentration, uHTS hits; 950 tested, 66% active; shares compounds with APJ antag; antagonist mode; inhibition, % at 20 µM; in the data active = inhibition above about 50%
* = called active by the depositor; nt = no result given. A selection: hits, their analogues and other compounds. The true share with any hit is near 1.5%.

SMILES	APJ ag	CCR6 antag	CXCR6 block	APJ antag	EBI2 block	APJ antag confirm
N#CC(C#N)=CC1=C2OC(c3ccccc3)=CC(c3ccccc3)=C2CCC1	-8	32	28	41*	6	59*
CCOc1ccccc1NC(=O)c1ccc2nc[nH]c2c1	0	-14	-1	-15	-15	nt
COCCN(C(=O)c1csnn1)C(C(=O)NC1CCCC1)c1ccccc1F (centres undefined)	1	6	6	53*	-1	25
N#Cc1c(N)n(CCCN2CCOCC2)c2nc3ccccc3nc12	-4	1	-6	43*	-3	23
CCc1noc(C)c1C(=O)NC1CC(C)(C)Cc2c1cnn2-c1ccccc1 (centres undefined)	-7	nt	8	41*	-2	25
Cc1ccc2c(c1)c1c(n2CCc2ccc(C)nc2)CCN(C)C1	-5	0	5	4	-3	nt
O=C1OCC(CO)(CO)N=C1NNc1cc(Cl)ccc1Cl	-11	33	32	70*	2	74*
CCCn1c(C(C)NS(=O)(=O)c2ccccc2)n[nH]c1=S (centres undefined)	0	-8	-15	0	-13	nt
COc1ccc2c(c1)C=C(CN1CCN(C3CCCC3)C(CCO)C1)CO2 (centres undefined)	-3	4	11	-14	10	nt
O=S(=O)(O)c1cccc(N=Nc2c(O)ccc3ccccc23)c1	-5	43	28	49*	0	58*
O=C(COc1ccc(F)cc1Br)N1CCN(S(=O)(=O)/C=C/c2ccccc2)CC1	-5	0	-11	0	38	nt
C=CCSC(=S)Nc1c(C)n(C)n(-c2ccccc2)c1=O	-2	18	4	47*	-7	21
CSc1ccc(CN2CCC(n3nccc3NC(=O)c3ccccc3C)CC2)cc1	-3	18	-12	3	2	nt
C=C1C(=O)O[C@@H]2C[C@@H](C)[C@@H]3C=CC(=O)[C@@]3(C)[C@@H](OC(C)=O)[C@H]12	-10	50	nt	46*	nt	77*
CC1(C(=O)NS(=O)(=O)c2cccc(Cl)c2)CCN1C(=O)c1cccc2ccccc12 (centres undefined)	nt	nt	-4	nt	0	nt
Cc1c(C(=O)NCCSCc2cccc(C(F)(F)F)c2)cnn1-c1ccc(F)cc1	-1	2	-3	-8	5	nt
CC(C)Cc1nccs1	-1	2	-6	1	-4	nt
Cc1nn(CCC(=O)NNC(=S)Nc2ccc(F)cc2)c(C)c1Br	-5	28	16	52*	10	108*
COc1cc(/C=C2\SC(=S)N(N(C)c3ccccc3)C2=O)ccc1O	-11	14	3	56*	0	95*
Oc1[nH]c2c(Cl)cc(Cl)cc2c1N=NC(=S)NCC1CCCO1 (centres undefined)	-1	58*	36	40*	29	64*
COc1ccc(OC)c(NC(=O)CN(c2ccc(C(C)C)cc2)S(=O)(=O)c2c(C)noc2C)c1	-1	15	4	-4	25	nt
CC(C)CN1CCC(C(=O)NC(c2ccc(F)cc2)c2ccc3ccccc3n2)CC1 (centres undefined)	nt	nt	12	nt	0	nt
CCOC(=O)c1c(C)nc2sc(C(=O)Nc3ccccc3)c(N)c2c1-c1ccc(OC)cc1	-7	-3	10	41*	37	23
O=C(N/N=C/c1ccco1)c1cccc(N2Cc3ccccc3C2)c1	-3	1	-1	-4	-6	nt
CN1CCN(NC(=O)c2cc(-c3ccc(Cl)s3)nc3ccccc23)CC1	0	6	1	9	-3	nt
Cc1nn(CCC(=O)NNC(=S)Nc2ccc([N+](=O)[O-])cc2)c(C)c1[N+](=O)[O-]	-6	30	33	49*	7	87*
O=[N+]([O-])c1c(NCCCO)cc(Sc2nc3ccccc3s2)c2nonc12	-7	115*	97*	76*	49*	117*
